In ChEMBL document CHEMBL2417499, “Structure-activity relationship studies of Niemann-Pick type C1-like 1 (NPC1L1) ligands identified by screening assay monitoring pharmacological chaperone effect” (Bioorg Med Chem, 2013) one finds Activity, EC50 and Ratio EC50 data, which are given here for five molecules.

Data set [1] concerns HEK293. Nature of the data set: Binding affinity to human GFP-tagged NPC1L1 L1072T/L1168I mutant expressed in HEK293 cells assessed as localization to endoplasmic reticulum and plasma membrane at 10 uM after 24 hrs by fluorescence microscopic analysis. The data set is classed as cell-based. A digest of the protocol: (§1)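 HEK293 cells stably expressing NPC1L1-GFP mutant from a CMV promoter, kept under G418 (0.4 mg/mL). Seeded at 6,000 cells/well on poly-lysine-coated glass in DMEM with 1% FBS. Dosed next day in 0.1% DMSO final for 24 h, then fixed in 3.7% formaldehyde and imaged at ×100. Each cell in 25 images scored ER 0 to PM 1; mean reported as % plasma membrane localization.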

Data set [2] has as its system HEK293. As to the kind of experiment: Competitive binding affinity to human GFP-tagged NPC1L1 L1072T/L1168I mutant expressed in HEK293 cells assessed as localization to endoplasmic reticulum and plasma membrane at 0.01 to 10 uM after 24 hrs by fluorescence microscopic analysis in presence of N,N-(Dimethyl)-delta(5)-cholenamid-3beta-yl N,N-bis(2-hydroxyethyl)carbamate. The data set is classed as cell-based.

The subject of data set [3] is HEK293. As to the kind of experiment: Binding affinity to human GFP-tagged NTD-deleted NPC1L1 L1072T/L1168I mutant expressed in HEK293 cells assessed as localization to plasma membrane at 10 uM after 24 hrs by fluorescence microscopic analysis. The data set is classed as cell-based. The procedure, abridged: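 HEK293 cells stably expressing the GFP-tagged NTD-deleted mutant were treated for 24 h with 0.1% final DMSO, then fixed in 3.7% formaldehyde. Cells were imaged at ×100 and scored from ER (0) to PM (1) over 25 images, reported as % plasma membrane localization.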

The test system of data set [4] is HEK293. Nature of the data set: Cytotoxicity against HEK293 cells transfected with human GFP-tagged NPC1L1 L1072T/L1168I mutant. It is filed as cell-based.
The test system of data set [5] is HEK293. As to the kind of experiment: Binding affinity to human GFP-tagged NPC1L1 L1072T/L1168I mutant expressed in HEK293 cells assessed as localization to endoplasmic reticulum and plasma membrane at 3 uM after 24 hrs by fluorescence microscopic analysis. It is filed as cell-based. The procedure, abridged: as §1
Data set [6] deals with T1, NPC intracellular cholesterol transporter 1 (Homo sapiens) (UniProt O15118).
T1 sequence (whole entry): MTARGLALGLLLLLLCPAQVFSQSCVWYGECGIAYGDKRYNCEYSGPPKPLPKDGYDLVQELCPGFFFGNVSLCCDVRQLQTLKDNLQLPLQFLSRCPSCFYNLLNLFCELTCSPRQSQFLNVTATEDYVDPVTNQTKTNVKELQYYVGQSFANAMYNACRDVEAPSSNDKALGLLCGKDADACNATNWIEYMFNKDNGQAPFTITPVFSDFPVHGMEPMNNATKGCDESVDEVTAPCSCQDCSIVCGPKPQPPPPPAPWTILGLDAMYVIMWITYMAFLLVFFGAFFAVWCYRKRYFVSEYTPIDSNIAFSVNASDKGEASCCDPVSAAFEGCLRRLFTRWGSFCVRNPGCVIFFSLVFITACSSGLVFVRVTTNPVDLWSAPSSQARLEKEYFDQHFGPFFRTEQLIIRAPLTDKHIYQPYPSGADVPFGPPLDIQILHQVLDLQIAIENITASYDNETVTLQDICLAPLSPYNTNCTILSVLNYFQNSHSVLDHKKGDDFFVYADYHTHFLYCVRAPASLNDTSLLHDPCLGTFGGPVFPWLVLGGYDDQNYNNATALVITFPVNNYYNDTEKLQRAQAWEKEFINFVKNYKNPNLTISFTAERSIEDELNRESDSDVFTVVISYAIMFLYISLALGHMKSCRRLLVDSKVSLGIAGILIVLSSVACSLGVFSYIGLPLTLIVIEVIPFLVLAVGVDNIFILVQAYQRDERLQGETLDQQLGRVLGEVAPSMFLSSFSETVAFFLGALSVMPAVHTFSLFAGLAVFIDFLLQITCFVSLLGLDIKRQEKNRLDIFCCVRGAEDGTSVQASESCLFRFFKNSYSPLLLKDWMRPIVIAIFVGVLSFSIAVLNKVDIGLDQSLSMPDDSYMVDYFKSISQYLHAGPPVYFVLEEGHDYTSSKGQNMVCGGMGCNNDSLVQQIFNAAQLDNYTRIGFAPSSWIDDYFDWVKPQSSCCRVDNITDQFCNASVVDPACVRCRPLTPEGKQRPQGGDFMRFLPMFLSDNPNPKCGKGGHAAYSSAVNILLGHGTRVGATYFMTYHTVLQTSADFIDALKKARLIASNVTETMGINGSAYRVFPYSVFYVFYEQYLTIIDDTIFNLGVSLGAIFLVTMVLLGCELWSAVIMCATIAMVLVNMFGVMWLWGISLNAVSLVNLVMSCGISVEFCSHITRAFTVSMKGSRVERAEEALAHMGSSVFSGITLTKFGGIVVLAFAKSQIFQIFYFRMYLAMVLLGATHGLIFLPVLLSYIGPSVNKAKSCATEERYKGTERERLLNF
As to the kind of experiment: (§2) Binding affinity to NPC1 (unknown origin).

The nature of data set [7]: Binding affinity to human GFP-tagged NTD-deleted NPC1L1 L1072T/L1168I mutant expressed in HEK293 cells assessed as localization to plasma membrane after 24 hrs by fluorescence microscopic analysis. It is filed as cell-based. A digest of the protocol: (§3)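 HEK293 cells stably expressing the GFP-tagged construct (G418 0.4 mg/mL) were seeded at 6,000 cells/well in DMEM with 1% FBS on poly-lysine-coated glass. On day 2 they were treated for 24 h, final DMSO 0.1%. Cells were fixed in 3.7% formaldehyde and imaged at ×100. Across 25 images, cells were scored ER 0 to PM 1 and averaged as % plasma membrane localization. EC50 was taken from this score.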

In data set [8] the test system is HEK293. Nature of the data set: Binding affinity to human GFP-tagged NPC1L1 L1072T/L1168I mutant expressed in HEK293 cells assessed as protein stabilization after 24 hrs by fluorescence assay. The data set is classed as cell-based. The procedure, abridged: (§4)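 Stable HEK293 lines were grown to 70% confluency in phenol red-free medium in 12-well plates and exposed to vehicle or compound for 24 h. Supernatant GFP fluorescence was read and normalized to BCA total protein, n = 3.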

The species named for data set [9] is Homo sapiens. Nature of the data set: Selectivity ratio of EC50 for NPC1 (unknown origin) to EC50 for human GFP-tagged NPC1L1 L1072T/L1168I mutant.
Data set [10] concerns the target T2, NPC intracellular cholesterol transporter 1 (Homo sapiens, UniProt O15118).
T2 sequence (O15118 whole entry): T1 sequence (whole entry)
Described as §2.

Data set [11] in a line: Binding affinity to human GFP-tagged NPC1L1 L1072T/L1168I mutant expressed in HEK293 cells assessed as localization to endoplasmic reticulum and plasma membrane after 24 hrs by fluorescence microscopic analysis. It is filed as cell-based. Particulars: read-out: EC50. A digest of the protocol:
as §3

Data set [12] deals with HEK293. Nature of the data set: Binding affinity to human GFP-tagged NTD-deleted NPC1L1 L1072T/L1168I mutant expressed in HEK293 cells assessed as protein stabilization after 24 hrs by fluorescence assay. It is filed as cell-based. The procedure, abridged: as §4

Active and inactive are the calls of the source. The rule behind the calls is not given here.

For orientation: EC50 means the midpoint of the concentration-response curve.

In the case of `O=C1[C@H](CC[C@H](O)c2ccc(F)cc2)[C@@H](c2ccc(O)cc2)N1c1ccc(F)cc1`, the result in [1] and in [2] was inactive.
With `CCCCN(CCCC)C(=O)O[C@H]1CC[C@@]2(C)C(=CC[C@H]3[C@@H]4CC[C@H]([C@H](C)CCC(=O)N(C)C)[C@@]4(C)CC[C@@H]32)C1`, the result in data set [1] and in [3] was inactive.
Regarding `CCCN(CCC)C(=O)CC[C@@H](C)[C@H]1CC[C@H]2[C@@H]3CC=C4C[C@@H](O)CC[C@]4(C)[C@H]3CC[C@]12C`, the Activity entry in data set [4] is “Toxic”.
`CC(C)CCC[C@@H](C)[C@H]1CC[C@H]2[C@@H]3C[C@@H](O)[C@@]4(O)C[C@@H](O)CC[C@]4(C)[C@H]3CC[C@]12C`: in data set [5], the outcome was inactive. Moreover, the result in data set [6] was Active.
As for `C[C@H](CCC(=O)N(C)C)[C@H]1CC[C@H]2[C@@H]3CC=C4C[C@@H](OC(=O)N(CCO)CCO)CC[C@]4(C)[C@H]3CC[C@]12C`, the figures for the concentration giving a half-maximal response (EC50) in data set [7], in [10] and in [11] were 1700 nM, 1600 nM and 650 nM, respectively. Also, in [8], the Activity entry is “Dose-dependent effect”. The Ratio EC50 in data set [9] was 2.5. Besides, in [12], the result was Active.
